Assay results: ChEMBL document CHEMBL3045061, “Biological activity of peanut (Arachis hypogaea) phytoalexins and selected natural and synthetic Stilbenoids” (J Agric Food Chem, 2011)
The source made the active and inactive calls. The calls are words filed in the database; no cut-off is given here.

What was measured:
Botrytis cinerea [1] = assay: Antifungal activity against Botryotinia fuckeliana assessed as growth inhibition after 48 hr by NCCLS M27-A broth microdilution method; assay type: functional, organism-based
In short: (§1)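 Broth microdilution adapted from the NCCLS M27-A yeast method for conidia-forming filamentous plant pathogens. Growth inhibition was read at 48 h and 72 h for Botrytis cinerea, and at 120 h and 144 h for Phomopsis viticola and P. obscurans. The highest concentration tested was 30 μM. Captan served as the internal standard. Means were compared by ANOVA with Fisher's protected LSD.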

Phomopsis obscurans [2] = assay: Antifungal activity against Phomopsis obscurans assessed as growth inhibition after 144 hr by NCCLS M27-A broth microdilution method; assay type: functional, organism-based; details: Paraphomopsis obscurans; in short: as §1
Botrytis cinerea [3] = assay: Antifungal activity against Botryotinia fuckeliana assessed as growth inhibition after 72 hr by NCCLS M27-A broth microdilution method; assay type: functional, organism-based; in short: as §1
Phomopsis obscurans [4] = assay: Antifungal activity against Phomopsis obscurans assessed as growth inhibition after 120 hr by NCCLS M27-A broth microdilution method; assay type: functional, organism-based; details: Paraphomopsis obscurans; in short: as §1
Diaporthe ampelina [5] = assay: Antifungal activity against Diaporthe ampelina assessed as growth inhibition after 144 hr by NCCLS M27-A broth microdilution method; assay type: functional, organism-based; in short: as §1
[6] = Octanol-water partition coefficient, log P of the compound by HPLC analysis; assay type: physicochemical
In short: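 Log P was estimated by isocratic reversed-phase HPLC on a Gemini C18 column (5 μm, 4.6 × 150 mm). The mobile phase was MeOH/H2O/2% HCOOH in H2O (55:43:2, w/w) at 1.0 mL/min and 37 °C, with samples dissolved in the mobile phase. Capacity factor K = (t1 − t0)/t0, with t0 taken from D2O. […] At least 5 injections were made.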

Phomopsis obscurans [7] = assay: Antifungal activity against Phomopsis obscurans assessed as growth inhibition at 30 uM after 144 hr by NCCLS M27-A broth microdilution method; assay type: functional, organism-based; details: Paraphomopsis obscurans; in short: as §1
Diaporthe ampelina [8] = assay: Antifungal activity against Diaporthe ampelina assessed as growth inhibition at 30 uM after 144 hr by NCCLS M27-A broth microdilution method; assay type: functional, organism-based; in short: as §1
Diaporthe ampelina [9] = assay: Antifungal activity against Diaporthe ampelina assessed as growth inhibition after 120 hr by NCCLS M27-A broth microdilution method; assay type: functional, organism-based; in short: as §1

SMILES	Activity (Botrytis cinerea [1])	Activity (Phomopsis obscurans [2])	Activity (Botrytis cinerea [3])	Activity (Phomopsis obscurans [4])	Activity (Diaporthe ampelina [5])	logP [6]	Activity (Phomopsis obscurans [7])	logP ([6]; read-out: logP)	Activity (Diaporthe ampelina [8])	Activity (Diaporthe ampelina [9])
CC(C)/C=C/c1c(O)cc(/C=C/c2ccccc2)cc1O [ARAHYPIN-1]	inactive	Active	inactive	Active	Active	3.71	–	–	–	–
CC1(C)C=Cc2c(O)cc(/C=C/c3ccc(O)cc3)cc2O1 [ARAHYPIN-5]	inactive	–	inactive	–	Active	3.34	–	–	–	–
Oc1cccc(/C=C/c2ccccc2)c1 [(E)-3-STILBENOL]	–	–	–	–	–	3.22	Active	–	–	–
COc1cc(/C=C/c2ccccc2)cc(OC)c1 [3,5-O-DIMETHYLPINOSYLVIN]	–	–	–	–	–	–	inactive	4.15	–	–
CC(C)/C=C/c1c(O)cc(/C=C/c2ccc(O)cc2)cc1O [ARACHIDIN-3]	inactive	inactive	inactive	inactive	–	–	–	2.83	–	–
CC(C)=CCc1c(O)cc(/C=C/c2ccccc2)cc1O [CHIRICANINE A]	inactive	Active	inactive	inactive	Active	3.46	–	–	–	–
COc1ccc(/C=C/c2cc(O)cc(O[C@@H]3O[C@H](CO)[C@@H](O)[C@H](O)[C@H]3O)c2)cc1O [RHAPONTIN]	–	–	Active	–	–	0.74	Active	–	–	–
Oc1ccc(/C=C/c2cccc(O)c2)cc1 [(E)-3,4'-STILBENDIOL]	–	–	–	–	–	–	Active	2.08	–	–
Oc1cccc(CCc2ccccc2)c1 [3-PHENETHYLPHENOL]	–	–	–	–	–	3.19	Active	–	Active	Active
COc1cc(/C=C/c2ccc(O)cc2)cc(OC)c1 [PTEROSTILBENE]	Active	–	Active	–	–	–	Active	3.15	–	–
CC(C)=CCC/C(C)=C/Cc1c(O)cc(/C=C/c2ccc(O)cc2O)cc1O [CHLOROPHORIN]	Active	–	Active	–	–	3.29	Active	–	–	Active
COc1cc(O)cc(/C=C/c2ccccc2)c1 [PINOSYLVIN METHYL ETHER]	–	–	–	–	–	–	Active	3.21	–	Active
Oc1ccc(/C=C/c2ccccc2)cc1O	Active	–	inactive	–	–	–	inactive	–	–	inactive
CC(C)=CCc1c(O)cc(/C=C/c2ccc(O)cc2)cc1O [ARACHIDIN-2]	inactive	inactive	inactive	inactive	–	–	–	2.56	–	–
O=C1C2CC=CCC2C(=O)N1SC(Cl)(Cl)Cl (centres undefined)	–	–	–	–	Active	–	–	–	–	–
COc1cccc(CCc2ccc(O)cc2)c1	–	–	–	–	–	3.07	Active	–	–	–
COc1cccc(/C=C/c2ccc(O)cc2)c1 [(E)-5-METHOXY-4'-STILBENOL]	–	–	–	–	–	3.14	Active	–	–	Active
Oc1ccc(/C=C/c2cc(O)cc(O)c2)cc1 [RESVERATROL]	Active	–	inactive	–	–	–	inactive	1.35	–	inactive
CC(C)/C=C/c1c(O)cc(/C=C/C2=CC(=O)OC2CC(=O)O)cc1O (centres undefined)	inactive	inactive	inactive	inactive	–	–	–	2.59	–	–
COc1ccc(/C=C/c2cc(OC)cc(OC)c2)cc1 [TRISMETHOXYRESVERATROL]	–	–	–	–	–	–	Active	4.07	–	–
CC(C)/C=C/c1c(O)cc(/C=C/c2ccc(O)c(O)c2)cc1O [ARACHIDIN-1]	inactive	inactive	inactive	inactive	–	2.44	–	–	–	–
CC(C)(O)C(O)Cc1cc(/C=C/c2cc(O)cc(O)c2)ccc1O (centres undefined) [ARAHYPIN-2]	inactive	inactive	inactive	Active	–	1.36	–	–	–	–
CC(C)(O)C(O)Cc1c(O)cc(/C=C/c2ccccc2)cc1O (centres undefined) [ARAHYPIN-4]	inactive	–	inactive	–	–	2.59	–	–	–	–
Oc1cc(O)cc(/C=C/c2ccccc2)c1 [PINOSYLVIN]	Active	–	inactive	–	–	–	inactive	2.25	–	inactive
CC(C)(O)C(O)Cc1c(O)cc(/C=C/c2ccc(O)cc2)cc1O (centres undefined) [ARAHYPIN-3]	inactive	–	inactive	–	–	1.59	–	–	–	–
